According to ChEMBL document CHEMBL3232972, “Synthesis and biological evaluation of some novel pyrido[1,2-a]pyrimidin-4-ones as antimalarial agents” (Eur J Med Chem, 2014):

Tests used:
[1] = test system: Plasmodium falciparum; test: Antimalarial activity against erythrocytic stages of chloroquine-sensitive Plasmodium falciparum 3D7 infected in human O-positive erythrocytes after 48 hrs by SYBR Green-I fluorescence-based method; format: functional, organism-based; conditions: 3D7, 48 h
[2] = Selectivity index, ratio for IC50 for human HuH7 cells to IC50 for erythrocytic stages of chloroquine-sensitive Plasmodium falciparum 3D7; format: functional, Huh-7
[3] = Cytotoxicity against human HuH7 cells after 24 hrs by MTT assay; format: cell-based; conditions: Huh-7, 24 h
Summary of the method: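 Huh-7 cells in DMEM with 10% FBS and gentamicin, seeded at 10⁴ cells per well and left overnight. Compounds added for 24 h at 37 °C, 5% CO2, with 10% DMSO as positive control. MTT added for a further 3 h. Formazan dissolved in DMSO after centrifugation, read at 570 nm. IC50 from dose-response curves.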

SMILES | IC50 [1] | Ratio IC50 [2] | IC50 [3]
CCCCCOc1cccnc1NC(=O)c1cnc2ccccn2c1=O | > 100 µM |  | 
N#C[C@H](Cc1ccccc1)NC(=O)Nc1cnc2ccccn2c1=O | > 100 µM |  | 
CCOC(=O)[C@H](Cc1ccccc1)NC(=O)Nc1cnc2ccccn2c1=O | > 100 µM |  | 
Cc1ccn2c(=O)c(NC(=O)N(Cc3ccccc3)C(C)C)cnc2c1 | > 100 µM |  | 
O=C(NC1CCN(Cc2ccccc2)CC1)c1cnc2ccccn2c1=O | > 100 µM |  | 
O=C(NCCC(c1ccccc1)c1ccccc1)Nc1cnc2ccccn2c1=O | > 100 µM |  | 
CC(C)C[C@@H](C#N)NC(=O)Nc1cnc2ccccn2c1=O | > 100 µM |  | 
O=C(Nc1cnc2ccc(Cl)cn2c1=O)N1CCN(C(=O)c2ccco2)CC1 | > 100 µM |  | 
O=C(NC1CC1)c1cccnc1N1CCN(C(=O)Nc2cnc3ccccn3c2=O)CC1 | > 100 µM |  | 
CC(C)C[C@H](NC(=O)Nc1cnc2ccccn2c1=O)C(N)=O | > 100 µM |  | 
Cc1noc(C)c1NC(=O)c1cnc2ccccn2c1=O | > 100 µM |  | 
O=C(NCc1ccccc1C(F)(F)F)Nc1cnc2ccccn2c1=O | 100 µM |  | 
O=C(Nc1cnc2ccccn2c1=O)OCc1ccc2c(c1)OCO2 | > 100 µM |  | 
NC(=O)[C@H](Cc1ccccc1)NC(=O)Nc1cnc2ccccn2c1=O | > 100 µM |  | 
O=C(Nc1cnc2ccc(Cl)cn2c1=O)OCc1ccccn1 | > 100 µM |  | 
COCCNC(=O)Nc1cnc2ccc(Cl)cn2c1=O | > 100 µM |  | 
CC(C)(C)OC(=O)N1CCN(C(=O)Nc2cnc3ccc(Cl)cn3c2=O)CC1 | > 100 µM |  | 
O=C(NCCN1CCOCC1)c1cnc2ccccn2c1=O | > 100 µM |  | 
O=C(c1cnc2ccccn2c1=O)N(Cc1ccccc1F)C1CC1 | > 100 µM |  | 
CC(C)N(Cc1ccccc1)C(=O)Nc1cnc2ccccn2c1=O | 70 µM |  | 

Further lines, with some results ahead:

IC50 [1] | SMILES | Ratio IC50 [2] | IC50 [3]
> 100 µM | O=C(Nc1ncccc1OCc1ccccc1)Nc1cnc2ccccn2c1=O |  | 
65 µM | O=C(NCc1cccc(C(F)(F)F)c1)c1cnc2ccccn2c1=O | >3 | > 200 µM
> 100 µM | COc1ccc(-c2ccc3ncc(C(=O)NCc4cccc(F)c4)c(=O)n3c2)cc1 |  | 
> 100 µM | O=C(Nc1cnc2ccc(Cl)cn2c1=O)OCc1cccc(F)c1 |  | 
> 100 µM | O=C(NCc1ccc(C(F)(F)F)cc1)Nc1cnc2ccc(Cl)cn2c1=O |  | 
> 100 µM | O=C(Nc1cnc2ccc(Cl)cn2c1=O)OCc1cccnc1 |  | 
100 µM | COc1ccc(-c2ccc3ncc(C(=O)NCC4CCCO4)c(=O)n3c2)cc1 (configuration not stated) |  | 
70 µM | Cc1ccn2c(=O)c(C(=O)NCc3ccc(C(F)(F)F)cc3)cnc2c1 | >1.4 | > 100 µM
> 100 µM | CC(C)N(Cc1ccccc1)C(=O)Nc1cnc2ccc(Cl)cn2c1=O |  | 
> 100 µM | O=C(NCc1cccc(C(F)(F)F)c1)Nc1cnc2ccc(Cl)cn2c1=O |  | 
> 100 µM | O=C(NCc1cccs1)Nc1cnc2ccc(Cl)cn2c1=O |  | 
> 100 µM | COc1ccc(-c2ccc3ncc(C(=O)NCc4ccc(C(F)(F)F)cc4)c(=O)n3c2)cc1 |  | 
59 µM | O=C(NCc1ccc(F)cc1F)c1cnc2ccccn2c1=O | >3.3 | > 200 µM
100 µM | O=C(Nc1ncccc1OCc1ccccc1)c1cnc2ccccn2c1=O |  | 
37 µM | O=C(NCc1ccc(C(F)(F)F)cc1)c1cnc2ccccn2c1=O | >5.4 | > 200 µM
> 100 µM | O=C(NCc1ccccc1C(F)(F)F)Nc1cnc2ccc(Cl)cn2c1=O |  | 
33 µM | O=C(Nc1cnc2ccccn2c1=O)OCc1cccc(F)c1 | >3 | > 100 µM
> 100 µM | COc1ccc(C(C)NC(=O)c2cnc3ccccn3c2=O)cc1 (configuration not stated) |  | 
> 100 µM | O=C(NCc1ccc(C(F)(F)F)cc1)Nc1cnc2ccccn2c1=O |  | 
> 100 µM | O=C(NCc1ccccc1C(F)(F)F)c1cnc2ccccn2c1=O |  | 
43 µM | O=C(NCc1cccc(F)c1)c1cnc2ccccn2c1=O |  | 
> 100 µM | COc1ccc(CNC(=O)c2cnc3ccccn3c2=O)cc1 |  | 
